The values that follow come from ChEMBL document CHEMBL4002591 (J Med Chem, 2017).

Series [1] addresses T1, Protein mono-ADP-ribosyltransferase PARP3 (Homo sapiens, UniProt Q9Y6F1).
T1 sequence (Q9Y6F1 whole entry): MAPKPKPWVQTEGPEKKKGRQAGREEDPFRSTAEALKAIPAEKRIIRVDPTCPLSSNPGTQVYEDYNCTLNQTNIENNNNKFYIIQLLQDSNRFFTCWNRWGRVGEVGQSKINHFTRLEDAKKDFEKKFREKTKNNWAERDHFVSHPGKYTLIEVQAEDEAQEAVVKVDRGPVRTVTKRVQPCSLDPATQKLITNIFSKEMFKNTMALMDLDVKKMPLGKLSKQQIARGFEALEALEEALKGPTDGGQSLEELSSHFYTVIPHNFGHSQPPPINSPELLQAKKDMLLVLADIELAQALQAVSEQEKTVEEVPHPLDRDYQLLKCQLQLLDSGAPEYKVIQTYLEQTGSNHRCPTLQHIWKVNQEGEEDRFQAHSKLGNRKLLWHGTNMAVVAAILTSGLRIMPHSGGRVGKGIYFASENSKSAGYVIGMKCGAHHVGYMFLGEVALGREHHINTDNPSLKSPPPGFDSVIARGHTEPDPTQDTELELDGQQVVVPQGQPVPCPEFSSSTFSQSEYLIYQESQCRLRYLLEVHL
Put plainly: Inhibition of PARP3 (unknown origin).

The target of series [2] is T2, Poly [ADP-ribose] polymerase tankyrase-1 (Homo sapiens, UniProt O95271).
T2 sequence (O95271 whole entry): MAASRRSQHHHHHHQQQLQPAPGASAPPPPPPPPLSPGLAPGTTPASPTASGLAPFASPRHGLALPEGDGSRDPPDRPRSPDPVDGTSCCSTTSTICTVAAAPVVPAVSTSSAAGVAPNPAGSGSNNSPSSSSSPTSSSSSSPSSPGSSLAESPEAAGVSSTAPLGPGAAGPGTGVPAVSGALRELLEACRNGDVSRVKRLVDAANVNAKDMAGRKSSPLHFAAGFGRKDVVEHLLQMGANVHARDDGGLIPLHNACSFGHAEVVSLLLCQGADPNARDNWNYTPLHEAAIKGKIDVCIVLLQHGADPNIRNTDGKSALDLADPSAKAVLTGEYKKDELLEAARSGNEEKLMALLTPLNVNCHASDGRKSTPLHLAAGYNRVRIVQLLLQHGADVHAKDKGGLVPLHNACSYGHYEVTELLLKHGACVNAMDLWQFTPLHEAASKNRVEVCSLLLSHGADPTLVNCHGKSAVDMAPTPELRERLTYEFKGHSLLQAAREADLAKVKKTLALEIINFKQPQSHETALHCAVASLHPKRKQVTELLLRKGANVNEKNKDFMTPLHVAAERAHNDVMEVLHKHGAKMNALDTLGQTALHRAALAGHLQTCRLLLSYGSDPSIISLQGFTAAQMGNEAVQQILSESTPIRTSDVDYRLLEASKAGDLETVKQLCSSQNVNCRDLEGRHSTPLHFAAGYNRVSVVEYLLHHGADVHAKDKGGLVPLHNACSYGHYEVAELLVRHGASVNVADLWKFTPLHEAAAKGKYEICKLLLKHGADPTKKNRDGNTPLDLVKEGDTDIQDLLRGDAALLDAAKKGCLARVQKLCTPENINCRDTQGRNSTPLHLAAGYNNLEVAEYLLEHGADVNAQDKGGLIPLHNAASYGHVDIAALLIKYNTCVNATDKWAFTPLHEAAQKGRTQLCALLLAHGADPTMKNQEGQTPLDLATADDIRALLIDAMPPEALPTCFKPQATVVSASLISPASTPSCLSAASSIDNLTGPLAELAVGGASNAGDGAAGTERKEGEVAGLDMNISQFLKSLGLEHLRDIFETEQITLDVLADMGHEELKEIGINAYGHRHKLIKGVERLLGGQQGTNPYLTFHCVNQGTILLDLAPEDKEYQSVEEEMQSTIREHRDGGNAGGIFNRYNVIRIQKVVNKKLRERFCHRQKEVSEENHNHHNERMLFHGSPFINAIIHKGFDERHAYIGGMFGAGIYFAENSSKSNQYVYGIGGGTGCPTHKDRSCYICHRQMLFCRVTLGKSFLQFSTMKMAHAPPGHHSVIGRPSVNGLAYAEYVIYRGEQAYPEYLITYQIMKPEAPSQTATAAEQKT
Put plainly: Inhibition of recombinant human N-terminal GST-tagged TNKS1 (1001 to 1327 residues) expressed in baculovirus infected sf9 cells using TACS-Sapphire as substrate measured after 30 mins by colorimetric assay.

For a further series, the system named is HEK293. In words: Cytotoxicity against HEK293 cells by light microscopic analysis. Type of series: cell-based. The note with it: human. The method in brief:
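Viability of TCF/LEF reporter HEK293 cells was checked by light microscopy during the Wnt-signaling reporter assay.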

Another series deals with DLD-1. In words: Anti-proliferative activity against human DLD1 cells assessed as inhibition of colony formation at 100 nM measured after 18 days under normal serum condition by trypan blue staining based light microscopic analysis. Type of series: functional, cell-based. The procedure, abridged: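 DLD-1 colony-forming assay under normal serum: 1000 cells/well, with 1.0 µM or 100 nM compound, or a 1% DMSO (v/v) vehicle control. Colonies were counted, n = 3.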

For the next series, the species on record is Mus musculus. Put plainly: Inhibition of TNKS in mouse 3T3L1 cells assessed as upregulation of GLUT4 by measuring increase in insulin-stimulated glucose uptake at 100 nM using 2-deoxy-D-[2,6-3H]glucose as substrate pretreated for 1 hr followed by insulin stimulation for 30 mins and subsequent addition of substrate measured after 5 mins by scintillation counter. The class given is cell-based. On the set-up: scale not given: the % may be the effect or the level left. The method in brief:
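3T3-L1 fibroblasts were grown in DMEM and differentiated to adipocytes with insulin, dexamethasone and isobutylmethylxanthine, then used 10-12 d later. Cells were serum-starved 2 h at 37°C and given compound for 1 h. After KRH washes (pH 7.4), cells were held 30 min with compound, with or without 100 nM insulin. 2-Deoxy-D-[2,6-³H]glucose was added for 5 min.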

Activity calls are given as the source filed them. The rule behind the calls is not given here.

One may read the IC50 as the concentration at which inhibition is half-maximal. For `Cc1cccc2c(=O)[nH]c(CCC(=O)Nc3ccc(C(=O)Nc4cccc5cccnc45)cc3)nc12`, the IC50 was determined as 45 µM in series [1] and 0.0051 µM in series [2]. Further, the Activity entry in the series with HEK293 was “Non-Toxic”; in the series filed under Mus musculus, 20%. For the same compound, in the series with DLD-1, the inhibition result is “Active”.

For `O=C(CCc1nc2ccccc2c(=O)[nH]1)Nc1ccc(C(=O)Nc2cccc3cccnc23)cc1`, the IC50 turned out to be 40 µM in series [1] and 0.0091 µM in series [2]. In addition, the Activity result in the series with HEK293 is “Non-Toxic”; in the series listed under Mus musculus, 40%. The inhibition entry with DLD-1 was “Active”.
